Data set [1] addresses Butyrylcholinesterase (Rattus norvegicus) (UniProt Q9JKC1). Put plainly: Inhibition of BuChE in rat serum at 40 uM using butyrylthiocholine iodide as substrate after 20 mins by Ellman's method.
For a further data set, the target named is T1, Acetylcholinesterase (Rattus norvegicus, UniProt P37136).
T1 sequence (P37136 whole entry): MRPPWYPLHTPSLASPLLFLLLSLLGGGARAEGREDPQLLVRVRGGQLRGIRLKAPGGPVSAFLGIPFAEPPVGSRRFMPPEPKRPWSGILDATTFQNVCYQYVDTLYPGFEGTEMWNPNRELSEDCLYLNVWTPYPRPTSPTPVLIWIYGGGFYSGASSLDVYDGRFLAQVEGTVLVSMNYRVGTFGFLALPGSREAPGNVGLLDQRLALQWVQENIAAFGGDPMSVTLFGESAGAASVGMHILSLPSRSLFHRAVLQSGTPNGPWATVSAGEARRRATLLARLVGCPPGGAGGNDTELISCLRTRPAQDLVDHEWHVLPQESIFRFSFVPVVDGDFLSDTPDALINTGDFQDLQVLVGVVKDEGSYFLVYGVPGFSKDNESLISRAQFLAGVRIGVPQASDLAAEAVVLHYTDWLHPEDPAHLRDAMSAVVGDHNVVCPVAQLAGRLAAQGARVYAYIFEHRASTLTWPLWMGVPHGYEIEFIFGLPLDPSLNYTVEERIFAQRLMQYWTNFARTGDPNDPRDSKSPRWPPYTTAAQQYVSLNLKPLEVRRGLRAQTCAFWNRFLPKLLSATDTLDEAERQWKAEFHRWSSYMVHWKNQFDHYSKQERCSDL
Put plainly: Inhibition of AChE in rat cortex homogenate using acetylthiocholine iodide as substrate after 20 mins by Ellman's method.

For another data set, the species on record is Rattus norvegicus. Kind of data set: Selectivity index, ratio of IC50 for BuChE in rat serum to IC50 for AChE in rat cortex homogenate. Format: tissue-based.
The species named for a further data set is Homo sapiens. Kind of data set: Selectivity index, ratio of IC50 for recombinant human MAOA to IC50 for recombinant human MAOB. In a few lines:
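Recombinant human MAO-A (12.5 µg/mL) or MAO-B (75 µg/mL) preincubated 15 min at 37 °C with compound (diluted from 10 mM DMSO stock in 50 mM KH2PO4, pH 7.4). Amplex Red working solution added: 2 mM p-tyramine (MAO-A) or benzylamine (MAO-B), 2 U/mL HRP. After 15 min at 37 °C, fluorescence read (ex 545/em 590), background from enzyme-free wells subtracted.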

Data set [2] can be described thus: Antioxidant activity assessed as trolox equivalent of AAPH radical scavenging activity preincubated for 10 mins followed by AAPH addition measured every 2 mins for 180 mins by ORAC-FL assay. The data set is classed as functional. In short, it runs like this: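 Compound at 20 µM (diluted from 10 mM DMSO stock in 75 mM phosphate, pH 7.4) with fluorescein (0.117 µM diluted) for 10 min at 37 °C, then AAPH (40 mM solution) added. Fluorescence (ex 485/em 535) read every 2 min for 180 min. […] Triplicate wells, ≥3 runs.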

A short description of data set [3]: Metal chelating activity assessed as compound-Cu2+ complex formation at 40 uM in presence of CuCl2 after 30 mins by UV-visible spectrophotometric analysis. In short, it runs like this: (§1)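 UV–vis spectra (200–500 nm) of compound at 40 µM final, alone or with CuCl2, FeSO4, FeCl3 or ZnCl2 (20 µM final), after 30 min in 20 mM HEPES, 150 mM NaCl, pH 7.4, at room temperature.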

The nature of data set [4]: Metal chelating activity assessed as compound-Fe2+ complex formation at 40 uM in presence of FeSO4 after 30 mins by UV-visible spectrophotometric analysis. In a few lines:
as §1

Data set [5] can be described thus: Metal chelating activity assessed as compound-Zn2+ complex formation at 40 uM in presence of ZnCl2 after 30 mins by UV-visible spectrophotometric analysis. In short, it runs like this:
as §1

Data set [6] deals with Cortical neurone. Kind of data set: Cytotoxicity against E17 Sprague-Dawley rat primary cortical neurons at 10 to 30 uM after 24 hrs by MTT assay. Format: cell-based.
In data set [7] the test system is Cortical neurone. Put plainly: Cytotoxicity against E17 Sprague-Dawley rat primary cortical neurons at 100 uM after 24 hrs by MTT assay. Format: cell-based. In short, it runs like this: (§2)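 Primary cortical neurons from E17 SD rat embryos, trypsin-dissociated and cultured 9 days in neurobasal/B27 on poly-L-lysine (3×10^4 cells/well). Treated at 10, 30 and 100 µM for 24 h, with donepezil as reference. MTT (5 mg/mL, 10 µL) for 4 h at 37 °C, absorbance 490 nm, viability as % of vehicle-treated cells; mean ± SEM.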

In data set [8] the test system is Cortical neurone. Kind of data set: Cytotoxicity against E17 Sprague-Dawley rat primary cortical neurons at 100 uM after 24 hrs by MTT assay relative to donepezil. The data set is classed as cell-based. In short, it runs like this: as §2
Data set [9] in a line: Inhibition of Cu2+-mediated amyloid beta (1 to 42) peptide-induced cytotoxicity in E17 Sprague-Dawley rat primary cortical neurons assessed as neuroprotective activity by measuring increase in cell viability at 1 uM after 24 hrs by MTT assay. In a few lines: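 Rat E17 primary cortical neurons after 9 days in culture. Aβ1-42 samples, prepared as for the dot blot (± Cu2+, ± compound), added to the cultures at 1 µM for 24 h. Viability by MTT, normalized to the vehicle group. EGCG and clioquinol as positive controls.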

Another data set concerns Mus musculus. Put plainly: Reversal of scopolamine-induced dementia in ICR mouse assessed as decrease in frequent error incidences at 30 mg/kg, po administered 40 mins prior to scopolamine-challenge by water maze test. Format: functional, organism-based. In a few lines: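 Test compound as HCl salt, 30 mg/kg intragastric, given 40 min before scopolamine (4.5 mg/kg i.p.), which was given 20 min before the water maze. Escape latency and errors (entries into no-exit paths) recorded; mean ± SEM.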

The nature of data set [10]: Inhibition of Cu2+-induced amyloid beta (1 to 42 residues) (unknown origin) aggregation at 50 uM incubated at 37 degC for 24 hrs by dot immunoblot assay. In a few lines: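 Aβ1-42 (2000 µM stock in 1% ammonium hydroxide) diluted in […], pH 6.6. Peptide 25 µM ± Cu(II) 25 µM ± compound 50 µM, incubated 37 °C for 24 h. Samples spotted on nitrocellulose, blocked in 5% milk, probed overnight at 4 °C with A11 (oligomers) or 6E10 (total Aβ), HRP secondary, densitometry. N = 4, mean ± SEM; EGCG control.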

Another data set in a line: in vitro. The following applies: PAMPA.
Data set [11] can be described thus: Inhibition of Cu2+-mediated amyloid beta (1 to 42) (unknown origin) aggregation at 50 uM after 24 hrs by dot blot assay.

pIC50: −log10 of the molar value. Activity calls are given as the source filed them. No cut-off for these calls is given here.

Chain of Butyrylcholinesterase (Rattus norvegicus) (Q9JKC1 as listed by the source): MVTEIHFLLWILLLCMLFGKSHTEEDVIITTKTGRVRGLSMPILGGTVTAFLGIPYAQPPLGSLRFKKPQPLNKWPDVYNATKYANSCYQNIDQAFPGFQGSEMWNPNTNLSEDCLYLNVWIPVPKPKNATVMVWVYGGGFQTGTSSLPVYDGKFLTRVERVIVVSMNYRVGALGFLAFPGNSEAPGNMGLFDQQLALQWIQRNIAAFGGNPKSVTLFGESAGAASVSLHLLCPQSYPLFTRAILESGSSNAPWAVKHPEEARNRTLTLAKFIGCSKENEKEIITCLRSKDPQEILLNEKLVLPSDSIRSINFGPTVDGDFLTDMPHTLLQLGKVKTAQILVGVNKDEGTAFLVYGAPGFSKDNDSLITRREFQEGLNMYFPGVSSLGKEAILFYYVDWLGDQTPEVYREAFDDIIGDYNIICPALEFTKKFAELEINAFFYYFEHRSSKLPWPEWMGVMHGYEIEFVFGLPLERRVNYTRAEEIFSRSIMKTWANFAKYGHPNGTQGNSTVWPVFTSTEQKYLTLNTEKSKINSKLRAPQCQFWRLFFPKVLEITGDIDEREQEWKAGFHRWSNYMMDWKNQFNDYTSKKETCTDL

In data set [1], `C#CCN(C)Cc1cn(-c2cc(NC(=S)NCC)ncn2)cn1` showed an inhibition of 12.6%. On Acetylcholinesterase, the negative logarithm of the IC50 (pIC50) was 6.49. Besides, the Ratio IC50 was > 123 in the data set listed under Rattus norvegicus and > 35 in the data set listed under Homo sapiens. The Activity (umolequiv/umol) in data set [2] came to 1.13. The result (in [3]; in data set [9]; in the data set on Mus musculus) was Active. The result in data set [4] and in data set [5] was inactive. Besides, the Activity entry is given as “Non-Toxic” with Cortical neurone [6], “Toxic” with Cortical neurone [7] and “Non-Toxic” with Cortical neurone [8]. The inhibition entry in [10] and in data set [11] was “Active” in each case. The same compound had an apparent permeability (Papp) at 12 h, 100 ug/ml in the data set “in vitro” of 3.16 ×10⁻⁶ cm/s.
